# ChEMBL document CHEMBL2016552, “Pyrazine-based Syk kinase inhibitors” (Bioorg Med Chem Lett, 2012)
# pIC50: −log10 of the molar value.
# Key:
# LAD2 [1] = test: Inhibition of IgE-mediated human LAD2 cell degranulation assessed as beta-hexosaminidase release using p-nitrophenyl-N-acetyl-D-glucosamide as substrate preincubated for 30 mins measured 90 mins after substrate addition by spectrophotometric analysis
# LAD2 [2] = test: Inhibition of IgE-mediated human LAD2 cell degranulation assessed as beta-hexosaminidase release using p-nitrophenyl-N-acetyl-D-glucosamide as substrate at 1 uM preincubated for 30 mins measured 90 mins after substrate addition by spectrophotometric analysis; type: functional
# Method in brief: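 LAD2 mast cells sensitised overnight (37°, 5% CO2) in StemPro-34 with 2 mM glutamine and 100 ng/ml SCF plus 100 ng/ml biotin-IgE. Cells washed into release buffer (0.025% BSA), 10,000/well, compound 30 min, then streptavidin 125 ng/ml for 30 min. Supernatants and freeze-thaw lysates incubated with 1 mM substrate (citrate, pH 4.5) 90 min at 37°C. Stopped with 0.4 M glycine pH 10.0; A405 read.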
# [3] = target: Tyrosine-protein kinase SYK (Homo sapiens, UniProt P43405); test: Inhibition of human recombinant […] using poly-GT as substrate and [33P]ATP after 40 mins by beta counting
# [4] = Apparent permeability across basolateral to apical side in human Caco2 cells; type: ADME, cell-based; conditions: Caco-2
# [5] = target: Serine/threonine-protein kinase pim-1 (Homo sapiens) (UniProt P11309); conditions: 1 uM
# [6] = target: Ribosomal protein S6 kinase alpha-6 (Homo sapiens) (UniProt Q9UK32); conditions: 1 uM
# [7] = target: Tyrosine-protein kinase JAK2 (Homo sapiens) (UniProt O60674); conditions: 1 uM
# [8] = target: Cyclin-dependent kinase 1/cyclin B1 (Homo sapiens) (UniProt P06493+P14635); conditions: 1 uM
# [9] = target: Macrophage colony-stimulating factor 1 receptor (Homo sapiens) (UniProt P07333); conditions: 1 uM
# [10] = Aqueous solubility of the compound at pH 7.4; type: physicochemical
# [11] = target: High affinity nerve growth factor receptor (Homo sapiens) (UniProt P04629); conditions: 1 uM
# [12] = target: Receptor-type tyrosine-protein kinase FLT3 (Homo sapiens) (UniProt P36888); conditions: 1 uM
# [13] = target: Focal adhesion kinase 1 (Homo sapiens) (UniProt Q05397); conditions: 1 uM
# Sequence of Focal adhesion kinase 1 (Homo sapiens) (Q05397 2-1052 limits assumed): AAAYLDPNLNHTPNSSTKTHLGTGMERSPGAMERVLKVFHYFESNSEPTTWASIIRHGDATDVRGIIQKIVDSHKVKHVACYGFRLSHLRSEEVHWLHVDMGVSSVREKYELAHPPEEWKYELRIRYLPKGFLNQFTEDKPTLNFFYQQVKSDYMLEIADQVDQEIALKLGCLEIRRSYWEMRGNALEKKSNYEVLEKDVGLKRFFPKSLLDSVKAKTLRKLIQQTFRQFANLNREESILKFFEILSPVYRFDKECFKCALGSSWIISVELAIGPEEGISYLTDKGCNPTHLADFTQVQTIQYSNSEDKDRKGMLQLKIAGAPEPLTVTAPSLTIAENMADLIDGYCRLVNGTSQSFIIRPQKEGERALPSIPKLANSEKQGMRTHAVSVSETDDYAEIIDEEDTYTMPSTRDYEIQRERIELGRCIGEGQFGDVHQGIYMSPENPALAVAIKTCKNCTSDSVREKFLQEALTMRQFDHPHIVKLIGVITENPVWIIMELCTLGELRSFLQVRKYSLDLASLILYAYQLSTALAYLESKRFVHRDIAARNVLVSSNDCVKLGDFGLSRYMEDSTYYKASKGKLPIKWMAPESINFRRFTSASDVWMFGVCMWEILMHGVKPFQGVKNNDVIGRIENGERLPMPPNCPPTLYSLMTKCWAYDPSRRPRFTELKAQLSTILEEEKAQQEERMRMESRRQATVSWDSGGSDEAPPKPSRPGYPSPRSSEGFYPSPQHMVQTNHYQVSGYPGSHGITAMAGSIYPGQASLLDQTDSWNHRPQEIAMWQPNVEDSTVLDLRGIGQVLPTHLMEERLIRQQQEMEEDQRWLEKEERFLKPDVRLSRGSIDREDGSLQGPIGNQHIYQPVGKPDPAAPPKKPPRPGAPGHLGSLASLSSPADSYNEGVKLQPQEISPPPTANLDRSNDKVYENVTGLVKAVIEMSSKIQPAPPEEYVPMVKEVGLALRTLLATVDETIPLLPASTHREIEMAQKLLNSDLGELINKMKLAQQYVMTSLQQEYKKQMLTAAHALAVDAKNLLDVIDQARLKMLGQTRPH
# [14] = target: Protein kinase C epsilon type (Homo sapiens) (UniProt Q02156); conditions: 1 uM
# [15] = target: 3-phosphoinositide-dependent protein kinase 1 (Homo sapiens) (UniProt O15530); conditions: 1 uM
# [16] = target: Tyrosine-protein kinase Lck (Homo sapiens) (UniProt P06239); conditions: 1 uM
# [17] = target: Protein kinase C beta type (Homo sapiens) (UniProt P05771); conditions: 1 uM
# [18] = target: Rho-associated protein kinase 2 (Homo sapiens) (UniProt O75116); conditions: 1 uM
# [19] = target: Mitogen-activated protein kinase 10 (Homo sapiens) (UniProt P53779); conditions: 1 uM
# Sequence of Mitogen-activated protein kinase 10 (Homo sapiens) (P53779 whole entry): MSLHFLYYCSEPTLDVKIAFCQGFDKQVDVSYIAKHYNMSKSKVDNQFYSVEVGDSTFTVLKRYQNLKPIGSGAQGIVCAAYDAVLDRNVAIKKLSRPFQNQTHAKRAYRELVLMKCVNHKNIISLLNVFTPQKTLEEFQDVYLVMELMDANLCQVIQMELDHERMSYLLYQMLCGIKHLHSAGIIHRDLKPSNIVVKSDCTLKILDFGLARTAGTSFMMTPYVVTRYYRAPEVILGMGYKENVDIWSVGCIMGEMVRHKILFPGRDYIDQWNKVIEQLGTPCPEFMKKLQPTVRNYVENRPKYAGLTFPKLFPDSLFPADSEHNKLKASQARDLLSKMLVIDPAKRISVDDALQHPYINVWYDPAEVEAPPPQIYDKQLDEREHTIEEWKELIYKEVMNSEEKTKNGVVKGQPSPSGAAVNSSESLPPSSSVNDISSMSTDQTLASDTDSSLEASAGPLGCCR
# [20] = target: Tyrosine-protein kinase HCK (Homo sapiens) (UniProt P08631); conditions: 1 uM
# [21] = target: Tyrosine-protein kinase Yes (Homo sapiens) (UniProt P07947); conditions: 1 uM
# [22] = target: ALK tyrosine kinase receptor (Homo sapiens) (UniProt Q9UM73); conditions: 1 uM
# [23] = target: Glycogen synthase kinase-3 beta (Homo sapiens) (UniProt P49841); conditions: 1 uM
# [24] = target: MAP kinase-activated protein kinase 5 (Homo sapiens) (UniProt Q8IW41); conditions: 1 uM
# [25] = target: Tyrosine-protein kinase Fgr (Homo sapiens) (UniProt P09769); conditions: 1 uM
# [26] = target: Glycogen synthase kinase-3 alpha (Homo sapiens) (UniProt P49840); conditions: 1 uM
# [27] = target: Serine/threonine-protein kinase Chk1 (Homo sapiens) (UniProt O14757); conditions: 1 uM
# Sequence of Serine/threonine-protein kinase Chk1 (Homo sapiens) (O14757 whole entry): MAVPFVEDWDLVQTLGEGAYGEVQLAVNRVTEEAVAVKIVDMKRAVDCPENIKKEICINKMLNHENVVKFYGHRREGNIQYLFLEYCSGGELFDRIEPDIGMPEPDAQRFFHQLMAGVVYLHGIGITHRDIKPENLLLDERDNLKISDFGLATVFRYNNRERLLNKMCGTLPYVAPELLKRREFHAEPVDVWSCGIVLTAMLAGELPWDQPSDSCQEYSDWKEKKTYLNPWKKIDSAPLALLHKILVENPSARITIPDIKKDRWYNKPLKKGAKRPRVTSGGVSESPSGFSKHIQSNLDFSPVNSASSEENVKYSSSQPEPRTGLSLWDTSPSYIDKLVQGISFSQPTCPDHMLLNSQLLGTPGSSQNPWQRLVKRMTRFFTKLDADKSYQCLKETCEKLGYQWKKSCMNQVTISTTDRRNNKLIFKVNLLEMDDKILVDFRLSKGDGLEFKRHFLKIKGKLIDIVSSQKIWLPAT
# [28] = target: Hepatocyte growth factor receptor (Homo sapiens) (UniProt P08581); conditions: 1 uM
# [29] = target: Aurora kinase A (Homo sapiens) (UniProt O14965); conditions: 1 uM
# [30] = target: Vascular endothelial growth factor receptor 1 (Homo sapiens) (UniProt P17948); conditions: 1 uM
# Sequence of Vascular endothelial growth factor receptor 1 (Homo sapiens) (P17948 whole entry): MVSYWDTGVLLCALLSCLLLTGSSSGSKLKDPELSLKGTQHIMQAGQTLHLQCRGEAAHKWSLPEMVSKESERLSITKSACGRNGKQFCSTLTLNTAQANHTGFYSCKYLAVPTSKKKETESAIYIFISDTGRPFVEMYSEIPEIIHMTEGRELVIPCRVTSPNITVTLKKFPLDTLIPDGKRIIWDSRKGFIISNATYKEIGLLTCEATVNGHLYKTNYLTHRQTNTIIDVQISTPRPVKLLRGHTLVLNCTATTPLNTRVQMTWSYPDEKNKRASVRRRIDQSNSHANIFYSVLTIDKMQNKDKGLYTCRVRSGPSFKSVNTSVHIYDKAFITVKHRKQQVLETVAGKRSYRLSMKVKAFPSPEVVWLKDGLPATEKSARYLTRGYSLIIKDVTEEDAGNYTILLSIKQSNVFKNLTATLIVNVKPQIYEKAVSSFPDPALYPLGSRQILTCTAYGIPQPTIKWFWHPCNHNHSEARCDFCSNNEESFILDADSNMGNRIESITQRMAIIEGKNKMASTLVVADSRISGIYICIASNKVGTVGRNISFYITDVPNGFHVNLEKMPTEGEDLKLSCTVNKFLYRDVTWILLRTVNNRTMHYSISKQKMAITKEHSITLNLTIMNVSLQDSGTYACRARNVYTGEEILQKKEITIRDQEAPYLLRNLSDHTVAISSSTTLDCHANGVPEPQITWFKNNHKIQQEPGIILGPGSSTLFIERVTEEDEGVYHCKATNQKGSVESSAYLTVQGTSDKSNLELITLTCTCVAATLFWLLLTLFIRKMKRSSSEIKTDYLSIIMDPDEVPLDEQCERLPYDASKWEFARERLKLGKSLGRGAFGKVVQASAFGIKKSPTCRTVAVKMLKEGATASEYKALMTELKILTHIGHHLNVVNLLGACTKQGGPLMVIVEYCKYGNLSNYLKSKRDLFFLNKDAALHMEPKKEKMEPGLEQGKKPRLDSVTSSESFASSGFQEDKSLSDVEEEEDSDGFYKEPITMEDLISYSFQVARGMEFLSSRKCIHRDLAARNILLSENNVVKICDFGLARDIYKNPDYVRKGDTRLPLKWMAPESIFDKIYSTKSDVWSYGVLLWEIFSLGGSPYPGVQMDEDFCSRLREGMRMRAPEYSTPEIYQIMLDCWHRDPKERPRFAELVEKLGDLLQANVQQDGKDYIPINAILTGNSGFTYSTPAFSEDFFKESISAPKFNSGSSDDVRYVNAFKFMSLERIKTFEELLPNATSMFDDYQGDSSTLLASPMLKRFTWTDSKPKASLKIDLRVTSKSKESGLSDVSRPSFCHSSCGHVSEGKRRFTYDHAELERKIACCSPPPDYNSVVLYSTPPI
# [31] = target: Dual specificity mitogen-activated protein kinase kinase 6 (Homo sapiens) (UniProt P52564); conditions: 1 uM
# CHO = test: Cytotoxicity against CHO cells; type: cell-based, Cricetulus griseus; conditions: chinese hamster
# [32] = target: T1, Tyrosine-protein kinase Lyn (Homo sapiens, UniProt P07948); conditions: 1 uM
# [33] = target: Proto-oncogene tyrosine-protein kinase receptor Ret (Homo sapiens) (UniProt P07949); conditions: 1 uM
# [34] = target: Fibroblast growth factor receptor 3 (Homo sapiens) (UniProt P22607); conditions: 1 uM
# [35] = target: Tyrosine-protein kinase BTK (Homo sapiens) (UniProt Q06187); conditions: 1 uM
# Sequence of Tyrosine-protein kinase BTK (Homo sapiens) (Q06187 whole entry): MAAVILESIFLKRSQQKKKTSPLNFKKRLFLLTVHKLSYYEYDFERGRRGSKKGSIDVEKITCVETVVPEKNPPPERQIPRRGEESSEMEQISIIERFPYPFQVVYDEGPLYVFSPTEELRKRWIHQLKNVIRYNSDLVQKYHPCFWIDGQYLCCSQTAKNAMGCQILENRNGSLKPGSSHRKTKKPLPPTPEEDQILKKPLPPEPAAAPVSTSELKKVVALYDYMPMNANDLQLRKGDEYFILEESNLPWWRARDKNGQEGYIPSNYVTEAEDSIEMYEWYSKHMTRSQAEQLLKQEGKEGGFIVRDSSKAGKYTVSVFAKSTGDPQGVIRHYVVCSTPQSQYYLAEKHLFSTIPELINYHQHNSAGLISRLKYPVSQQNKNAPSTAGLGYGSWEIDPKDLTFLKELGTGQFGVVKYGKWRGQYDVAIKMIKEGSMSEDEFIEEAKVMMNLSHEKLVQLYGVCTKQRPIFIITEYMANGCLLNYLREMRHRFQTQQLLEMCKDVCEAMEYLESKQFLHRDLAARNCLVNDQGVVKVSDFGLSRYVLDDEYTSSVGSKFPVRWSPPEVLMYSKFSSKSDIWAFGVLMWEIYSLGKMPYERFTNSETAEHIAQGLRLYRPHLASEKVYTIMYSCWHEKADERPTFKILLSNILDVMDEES
# [36] = target: Inhibitor of nuclear factor kappa-B kinase subunit beta (Homo sapiens) (UniProt O14920); conditions: 1 uM
# [37] = target: Calcium/calmodulin-dependent protein kinase type II subunit delta (Homo sapiens) (UniProt Q13557); conditions: 1 uM
# Sequence of Calcium/calmodulin-dependent protein kinase type II subunit delta (Homo sapiens) (Q13557 whole entry, canonical isoform): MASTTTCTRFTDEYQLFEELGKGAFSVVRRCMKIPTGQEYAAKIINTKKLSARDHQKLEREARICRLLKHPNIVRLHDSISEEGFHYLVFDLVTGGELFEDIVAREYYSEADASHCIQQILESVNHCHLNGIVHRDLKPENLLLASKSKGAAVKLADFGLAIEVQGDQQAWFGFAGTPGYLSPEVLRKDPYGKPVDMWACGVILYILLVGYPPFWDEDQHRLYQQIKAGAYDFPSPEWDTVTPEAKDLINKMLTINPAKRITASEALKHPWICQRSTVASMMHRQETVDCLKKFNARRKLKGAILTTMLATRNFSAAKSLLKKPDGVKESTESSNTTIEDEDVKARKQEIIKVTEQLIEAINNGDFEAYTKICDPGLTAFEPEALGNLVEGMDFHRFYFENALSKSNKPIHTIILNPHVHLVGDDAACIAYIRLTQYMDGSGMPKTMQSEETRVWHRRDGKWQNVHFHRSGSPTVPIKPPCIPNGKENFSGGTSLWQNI
# [38] = target: Casein kinase I isoform delta (Homo sapiens) (UniProt P48730); conditions: 1 uM
# [39] = target: T1, Tyrosine-protein kinase Lyn; test: Inhibition of human Lyn
# [40] = target: Tyrosine-protein kinase JAK3 (Homo sapiens) (UniProt P52333); conditions: 1 uM
# [41] = target: Tyrosine-protein kinase ZAP-70 (Homo sapiens) (UniProt P43403); conditions: 1 uM
# [42] = target: Proto-oncogene tyrosine-protein kinase Src (Homo sapiens) (UniProt P12931); conditions: 1 uM
# [43] = Apparent permeability across apical to basolateral side in human Caco2 cells; type: ADME, cell-based; conditions: Caco-2
# [44] = target: Mitogen-activated protein kinase kinase kinase 7 (TAK1) (Homo sapiens) (UniProt O43318); conditions: 1 uM
# [45] = target: Tyrosine-protein kinase Fyn (Homo sapiens) (UniProt P06241); conditions: 1 uM
# Sequence of Tyrosine-protein kinase Fyn (Homo sapiens) (P06241 2-537 limits assumed): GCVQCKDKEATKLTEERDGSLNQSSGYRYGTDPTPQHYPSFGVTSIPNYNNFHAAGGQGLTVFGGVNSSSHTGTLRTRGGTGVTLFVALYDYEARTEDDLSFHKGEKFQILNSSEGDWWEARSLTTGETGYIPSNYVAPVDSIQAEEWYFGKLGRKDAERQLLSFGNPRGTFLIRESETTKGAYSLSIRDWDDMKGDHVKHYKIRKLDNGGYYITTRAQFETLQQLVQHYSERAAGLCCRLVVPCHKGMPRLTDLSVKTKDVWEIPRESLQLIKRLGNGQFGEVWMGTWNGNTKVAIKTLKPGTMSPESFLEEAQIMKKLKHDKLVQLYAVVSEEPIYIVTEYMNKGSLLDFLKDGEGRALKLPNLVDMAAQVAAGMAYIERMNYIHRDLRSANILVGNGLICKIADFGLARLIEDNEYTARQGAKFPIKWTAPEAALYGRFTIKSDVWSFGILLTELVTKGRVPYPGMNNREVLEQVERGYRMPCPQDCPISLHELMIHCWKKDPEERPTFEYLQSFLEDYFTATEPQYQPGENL
# [46] = target: Tyrosine-protein kinase receptor UFO (Homo sapiens) (UniProt P30530); conditions: 1 uM
# [47] = target: Protein kinase C gamma type (Homo sapiens) (UniProt P05129); conditions: 1 uM
# [48] = Lipophilicity, log D of the compound at pH 7.4; type: physicochemical; conditions: buffer
# [49] = target: Protein-tyrosine kinase 2-beta (Homo sapiens) (UniProt Q14289); conditions: 1 uM
# [50] = target: Tyrosine-protein kinase ITK/TSK (Homo sapiens) (UniProt Q08881); conditions: 1 uM
smiles,measurement,setting,value
Cn1cc(-c2cccc(-c3cnc(N)c(C(=O)NC(C)(C)C4CCNCC4)n3)c2)cn1,pIC50,LAD2 [1],6.26
CC(C)(NC(=O)c1nc(-c2ccc3c(c2)NC(=O)C3)cnc1N)C1CCNCC1,inhibition at 1 µM,LAD2 [2],10%
COc1cccc(-c2cnc(N)c(C(=O)NC(C)(C)C3CCNCC3)n2)c1,pIC50,LAD2 [1],5.71
Nc1ncc(-c2cccc(-c3cnn(CC(=O)O)c3)c2)nc1C(=O)N[C@H]1C2CC3CC1C[C@@](O)(C3)C2,inhibition at 1 µM,LAD2 [2],43%
Nc1ncc(-c2cccc(-c3cnn(CC(F)(F)F)c3)c2)nc1C(=O)N[C@H]1C2CC3CC1C[C@@](O)(C3)C2,pIC50,LAD2 [1],6.85
CS(=O)(=O)Nc1cccc(-c2cnc(N)c(C(=O)N3CCC(O)CC3)n2)c1,pIC50,[3],< 4.30
Nc1ncc(-c2ccc3cn[nH]c3c2)nc1C(=O)N[C@H]1C2CC3CC1C[C@@](O)(C3)C2,pIC50,LAD2 [1],6.92
Nc1ncc(-c2cccc(-c3cnn(CCO)c3)c2)nc1C(=O)N[C@H]1C2CC3CC1C[C@@](O)(C3)C2,pIC50,LAD2 [1],6.92
CC(C)n1cc(-c2cccc(-c3cnc(N)c(C(=O)N[C@H]4C5CC6CC4C[C@@](O)(C6)C5)n3)c2)cn1,pIC50,LAD2 [1],6.66
Cn1cc(-c2cccc(-c3cnc(N)c(C(=O)N[C@H]4C5CC6CC4C[C@](O)(C6)C5)n3)c2)cn1,pIC50,LAD2 [1],6.92
same,pIC50,[3],7.70
Cc1cc(-c2cnn(C)c2)cc(-c2cnc(N)c(C(=O)N[C@H]3C4CC5CC3C[C@@](O)(C5)C4)n2)c1,pIC50,LAD2 [1],6.82
COc1cc(-c2cnn(C)c2)cc(-c2cnc(N)c(C(=O)N[C@H]3C4CC5CC3C[C@@](O)(C5)C4)n2)c1,pIC50,LAD2 [1],6.85
Nc1ccc(-c2cccc(-c3cnc(N)c(C(=O)N[C@H]4C5CC6CC4C[C@@](O)(C6)C5)n3)c2)cn1,pIC50,LAD2 [1],6.74
NCCn1cc(-c2cccc(-c3cnc(N)c(C(=O)N[C@H]4C5CC6CC4C[C@@](O)(C6)C5)n3)c2)cn1,pIC50,LAD2 [1],6.00
CC(C)(NC(=O)c1nc(-c2ccc3cn[nH]c3c2)cnc1N)C1CCNCC1,pIC50,LAD2 [1],6.07
CCCn1cc(-c2cccc(-c3cnc(N)c(C(=O)N[C@H]4C5CC6CC4C[C@@](O)(C6)C5)n3)c2)cn1,pIC50,LAD2 [1],6.77
Nc1ncc(-c2ccc3cn[nH]c3c2)nc1C(=O)N[C@H]1C2CC3CC1C[C@](O)(C3)C2,pIC50,LAD2 [1],6.40
CCn1cc(-c2cccc(-c3cnc(N)c(C(=O)N[C@H]4C5CC6CC4C[C@](O)(C6)C5)n3)c2)cn1,pIC50,LAD2 [1],6.74
CC(C)(NC(=O)c1nc(-c2cccc3cn[nH]c23)cnc1N)C1CCNCC1,inhibition at 1 µM,LAD2 [2],48%
CC(C)(NC(=O)c1nc(-c2cccc(-c3ccc(N)nc3)c2)cnc1N)C1CCNCC1,pIC50,LAD2 [1],6.25
same,Papp B→A,[4],2.38 ×10⁻⁶ cm/s
COCCn1cc(-c2cccc(-c3cnc(N)c(C(=O)N[C@H]4C5CC6CC4C[C@@](O)(C6)C5)n3)c2)cn1,pIC50,LAD2 [1],6.74
Nc1ncc(-c2cccc(-c3cn[nH]c3)c2)nc1C(=O)N[C@H]1C2CC3CC1C[C@@](O)(C3)C2,pIC50,LAD2 [1],7.00
CCn1cc(-c2cccc(-c3cnc(N)c(C(=O)N[C@H]4C5CC6CC4C[C@@](O)(C6)C5)n3)c2)cn1,pIC50,LAD2 [1],6.96
Cn1cc(-c2cccc(-c3cnc(N)c(C(=O)N[C@H]4C5CC6CC4C[C@@](O)(C6)C5)n3)c2)cn1,pIC50,LAD2 [1],7.05
same,inhibition,[5],> 50%
same,inhibition,[6],> 50%
same,inhibition,[7],> 50%
same,inhibition,[8],> 50%
same,inhibition,[9],> 50%
same,solubility,[10],25 µg/mL
same,inhibition,[11],> 50%
same,inhibition,[12],> 50%
same,inhibition,[13],< 50%
same,inhibition,[14],< 50%
same,inhibition,[15],< 50%
same,inhibition,[16],> 50%
same,inhibition,[17],< 50%
same,inhibition,[18],< 50%
same,inhibition,[19],< 50%
same,pIC50,[3],7.40
same,inhibition,[20],> 50%
same,inhibition,[21],> 50%
same,inhibition,[22],> 50%
same,inhibition,[23],< 50%
same,inhibition,[24],< 50%
same,inhibition,[25],> 50%
same,inhibition,[26],> 50%
same,inhibition,[27],< 50%
same,inhibition,[28],< 50%
same,inhibition,[29],> 50%
same,inhibition,[30],> 50%
same,inhibition,[31],< 50%
same,Papp B→A,[4],13 ×10⁻⁶ cm/s
same,Activity,CHO,Non-toxic
same,inhibition,[32],> 50%
same,inhibition,[33],> 50%
same,inhibition,[34],> 50%
same,inhibition,[35],< 50%
same,inhibition,[36],< 50%
same,inhibition,[37],< 50%
same,inhibition,[38],< 50%
same,pIC50,[39],6.49
same,inhibition,[40],> 50%
same,inhibition,[41],< 50%
same,inhibition,[42],> 50%
same,Papp A→B,[43],28 ×10⁻⁶ cm/s
same,inhibition,[44],< 50%
same,inhibition,[45],> 50%
same,inhibition,[46],> 50%
same,inhibition,[47],< 50%
same,logD,[48],1.5
same,inhibition,[49],< 50%
same,inhibition,[50],< 50%
NC(=O)Cn1cc(-c2cccc(-c3cnc(N)c(C(=O)N[C@H]4C5CC6CC4C[C@@](O)(C6)C5)n3)c2)cn1,pIC50,LAD2 [1],6.80
COc1cncc(-c2cccc(-c3cnc(N)c(C(=O)NC(C)(C)C4CCNCC4)n3)c2)c1,inhibition at 1 µM,LAD2 [2],65%
Nc1ncc(-c2cccc(-c3cnn(CCO)c3)c2)nc1C(=O)N[C@H]1C2CC3CC1C[C@](O)(C3)C2,pIC50,LAD2 [1],6.85
CC(C)(NC(=O)c1nc(-c2cccc(OC(F)(F)F)c2)cnc1N)C1CCNCC1,pIC50,LAD2 [1],5.96
